From ChEMBL document CHEMBL3352558, “β-Keto and β-hydroxyphosphonate analogs of biotin-5'-AMP are inhibitors of holocarboxylase synthetase” (Bioorg Med Chem Lett, 2014) come the findings set out here.

Activity calls are given as the source filed them. No cut-off for these calls is given here.

Experiment [1] can be described thus: Selectivity for Staphylococcus aureus biotin protein ligase over human HLCS.
In experiment [2] the target is T1, Biotin--protein ligase (Homo sapiens) (UniProt P50747).
T1 sequence (whole entry): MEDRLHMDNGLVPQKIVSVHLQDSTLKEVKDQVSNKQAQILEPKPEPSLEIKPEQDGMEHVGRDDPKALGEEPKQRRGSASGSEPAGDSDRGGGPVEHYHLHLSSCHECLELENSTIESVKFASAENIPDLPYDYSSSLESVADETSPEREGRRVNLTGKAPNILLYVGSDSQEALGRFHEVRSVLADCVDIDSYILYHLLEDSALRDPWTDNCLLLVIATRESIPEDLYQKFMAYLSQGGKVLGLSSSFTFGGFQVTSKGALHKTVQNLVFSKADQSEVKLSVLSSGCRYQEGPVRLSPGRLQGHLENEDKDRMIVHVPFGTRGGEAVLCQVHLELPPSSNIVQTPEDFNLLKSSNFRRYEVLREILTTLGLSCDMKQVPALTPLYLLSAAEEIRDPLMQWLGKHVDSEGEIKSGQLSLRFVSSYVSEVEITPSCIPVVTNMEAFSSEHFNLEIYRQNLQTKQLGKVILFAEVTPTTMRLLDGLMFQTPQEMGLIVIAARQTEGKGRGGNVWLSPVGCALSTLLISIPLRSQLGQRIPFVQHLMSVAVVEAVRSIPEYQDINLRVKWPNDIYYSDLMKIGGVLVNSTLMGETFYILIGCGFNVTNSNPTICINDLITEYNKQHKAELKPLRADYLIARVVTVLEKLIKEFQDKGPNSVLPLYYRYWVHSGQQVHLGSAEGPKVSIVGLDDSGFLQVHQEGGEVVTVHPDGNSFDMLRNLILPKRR
The experiment in a line: Inhibition of human recombinant HLCS using P67 as substrate at 500 uM after 2 hrs relative to vehicle-treated control.

Experiment [3] addresses T1, Biotin--protein ligase (Homo sapiens). The experiment in a line: Competitive inhibition of human recombinant HLCS using P67 as substrate by Western blotting analysis in presence of biotin. The method in brief: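 Recombinant HLCS (30 nM) with 2 µM p67 and the activity-assay cofactors; inhibitor fixed at 250 µM or absent, biotin varied 0-360 µM. Reactions stopped with Tricine loading dye and 95°C for 10 min. Biotinylated p67 detected by Western blot with anti-biotin and infrared imaging.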
A general note: Immunoblotting shows a protein as a band on a membrane.

The target is the same in experiment [4]. The experiment in a line: (§1) Inhibition of human recombinant HLCS using P67 as substrate after 2 hrs relative to vehicle-treated control.
Another experiment has as its target T2, Biotin--protein ligase (Homo sapiens, UniProt P50747).
T2 sequence (P50747 whole entry): T1 sequence (whole entry)
The experiment is described as §1.

Experiment [5] can be described thus: Binding affinity to Staphylococcus aureus biotin protein ligase.

With `Nc1ncnc2c1ncn2[C@@H]1O[C@H](Cn2cc(CCCC[C@@H]3SC[C@@H]4NC(=O)N[C@@H]43)nn2)[C@@H](O)[C@H]1O`, in experiment [1], the Selectivity ratio was over 1100.
Usually inhibition stands for the drop in the measured response relative to a control, in per cent. The IC50 is the midpoint of a concentration-inhibition curve. The Ki is a dissociation constant, usually derived from enzyme kinetics or from competition with a known ligand. As to `Nc1ncnc2c1ncn2[C@@H]1O[C@H](COP(=O)(O)CC(=O)CCCC[C@@H]2SC[C@@H]3NC(=O)N[C@@H]32)[C@@H](O)[C@H]1O`, in experiment [2], the inhibition came to 81.3%. In addition, the inhibition result in experiment [3] was “Active”. The inhibition result in experiment [4] was “Dose-dependent effect”. In addition, on Biotin--protein ligase, the IC50 was 39.7 µM and the Ki was found to be 2 µM.
`Nc1ncnc2c1ncn2[C@@H]1O[C@H](COP(=O)(O)OCCCCC[C@@H]2SC[C@@H]3NC(=O)N[C@@H]32)[C@@H](O)[C@H]1O` came in with a Ki in experiment [5] of 0.03 µM. In experiment [2], the inhibition is 98%.
As for `COP(=O)(O)CC(=O)CCCC[C@@H]1SC[C@@H]2NC(=O)N[C@@H]21`, in experiment [3], the inhibition result was “inactive”.
On to `Nc1ncnc2c1ncn2[C@@H]1O[C@H](COP(=O)(O)CC(O)CCCC[C@@H]2SC[C@@H]3NC(=O)N[C@@H]32)[C@@H](O)[C@H]1O` (stereo partly drawn), for which the inhibition in experiment [2] was found to be 67.7%. In experiment [3], the inhibition result is “Active”. On Biotin--protein ligase, the IC50 was determined as 204 µM and the Ki worked out at 10.4 µM.
